These results are taken from ChEMBL document CHEMBL1155876 (J Med Chem, 2008).

pIC50: −log10 of the molar value.

Data set [1] concerns the target T1, Aurora kinase A (Homo sapiens, UniProt O14965).
T1 sequence (O14965 whole entry): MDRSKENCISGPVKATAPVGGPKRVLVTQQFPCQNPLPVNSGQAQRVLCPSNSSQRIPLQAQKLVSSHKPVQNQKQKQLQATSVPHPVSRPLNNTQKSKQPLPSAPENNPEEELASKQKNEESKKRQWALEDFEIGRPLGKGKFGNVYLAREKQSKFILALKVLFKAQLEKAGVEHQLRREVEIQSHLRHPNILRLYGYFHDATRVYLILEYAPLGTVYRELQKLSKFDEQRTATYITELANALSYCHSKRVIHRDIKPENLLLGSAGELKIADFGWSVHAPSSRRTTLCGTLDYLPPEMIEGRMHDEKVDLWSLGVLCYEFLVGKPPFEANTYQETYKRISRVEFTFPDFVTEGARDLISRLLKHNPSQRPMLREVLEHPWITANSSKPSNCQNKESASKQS
The experiment in a line: Inhibition of Aurora A.

Another data set concerns HT-29. The experiment in a line: Antiproliferative activity against human HT29 cells. Format: functional, cell-based. The method, boiled down:
(§1)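 HCT116, HT29 or MCF7 cells were seeded on day 0 in 1:1 Ham's F12/DMEM-high glucose with 10% FBS and 2 mM L-glutamine, then kept overnight at 37 °C in 5% CO2. On day 1, inhibitor in DMSO, diluted 20-fold in serum- and glutamine-free medium, was added. Viability was read on day 4 as total ATP by CellTiter-Glo luminescence.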

For the next data set, the system named is MCF7. The experiment in a line: Antiproliferative activity against human MCF7 cells. Format: functional, cell-based. The method in brief: as §1
Data set [2] addresses T2, Aurora kinase B (Homo sapiens, UniProt Q96GD4). Briefly: Inhibition of Aurora B.
A short description of data set [3]: Cmax in CD1 mouse at 30 mg/kg, po. Format: ADME, organism-based. Details: dose 30 mg/kg, route oral. The conditions noted are these: in vivo.
The nature of data set [4]: AUClast in CD1 mouse at 30 mg/kg, po. Format: ADME, organism-based. Details: time 0 - last, dose 30 mg/kg, route oral. The conditions noted are these: plasma.
The next data set deals with HCT-116. Briefly: Antiproliferative activity against human HCT116 cells.
The nature of data set [5]: Clearance in Sprague-Dawley rat 1 mg/kg, iv. Type of data set: ADME, organism-based. On the set-up: dose 1 mg/kg, route intravenous. Particulars: in vivo. The method in brief: (§2)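 A single 1 mg/kg iv dose was given. Vehicles: CD-1 mice (female, 3 per time point), 5% DMSO/5% Cremophor; SD rats (male, 3 per route), 80% PEG; beagles (male, 3 per route), 60% PEG. PK parameters were calculated from averaged serum levels (N = 3).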

The nature of data set [6]: Clearance in Beagle dog 1 mg/kg, iv. Details: dose 1 mg/kg, route intravenous. The conditions noted are these: in vivo. Format: ADME, organism-based, Canis lupus familiaris. The method, boiled down:
as §2

The subject of data set [7] is Mus musculus. Briefly: Toxicity in athymic mouse xenografted with human HCT116 cells assessed as bone marrow depletion at 10 mg/kg, po qd. Format: organism-based, HCT-116. On the set-up: dose 10 mg/kg, route oral. Particulars: in vivo. The method, boiled down: (§3)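 Female athymic nude mice, 5 × 10^6 HCT-116 cells injected subcutaneously in the right flank. At a mean tumor volume of ~150 mm3, mice were randomized to groups (N = 10). Oral QD dosing at 0, 1, 2.5, 5 or 10 mg/kg as a suspension in 20% HP-β-cyclodextrin (100 µL). Three mice per group were taken for PD after 2 days; the rest were dosed for 21 days. Body weight was followed, with euthanasia at 20% weight loss.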
A general note: A xenograft is tissue or cells of one species grown in another, often human tumour cells in immunodeficient mice.

Data set [8] relates to Mus musculus. Briefly: Toxicity in athymic mouse xenografted with human HCT116 cells assessed as loss of body weight at 10 mg/kg, po qd. Format: organism-based, HCT-116. Details: dose 10 mg/kg, route oral. Particulars: in vivo. The method, boiled down:
as §3

Data set [9] concerns Mus musculus. Briefly: Oral bioavailability in CD1 mouse 5 mg/kg. Type of data set: ADME, organism-based. Particulars: in vivo. The method, boiled down:
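Female CD-1 mice, three per time point. Oral dose 5 mg/kg as a solution in 80% polyethylene glycol; iv reference dose 1 mg/kg as a solution in 5% DMSO, 5% Cremophor. PK parameters calculated from mean serum levels (N = 3).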

Data set [10] can be described thus: Oral bioavailability in Beagle dog 5 mg/kg. Type of data set: ADME, organism-based, Canis lupus familiaris. The conditions noted are these: in vivo. The method, boiled down: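 Three male beagles per route. Oral dose 5 mg/kg given as a solution in 80% PEG; iv comparator 1 mg/kg delivered in 60% PEG. Mean serum concentrations (N = 3) used to derive PK parameters.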

The target of data set [11] is T2, Aurora kinase B. Briefly: Inhibition of Aurora B assessed as loss of phospho histone H3 in human […] cells. Type of data set: cell-based.
Data set [12] deals with Proto-oncogene tyrosine-protein kinase Src (Homo sapiens, UniProt P12931). Briefly: Inhibition of Src.
Data set [13] has as its target Cyclin-dependent kinase 2 (Homo sapiens, UniProt P24941). Briefly: Inhibition of CDK2/CyclinA.
In data set [14] the target is T2, Aurora kinase B. Briefly: Inhibition of Aurora B assessed as loss of phospho histone H3 in human HCT cells. Type of data set: cell-based.
The nature of data set [15]: Clearance in CD1 mouse 1 mg/kg, iv. Type of data set: ADME, organism-based. On the set-up: dose 1 mg/kg, route intravenous. The conditions noted are these: in vivo. The method in brief: as §2
Data set [16] deals with Mus musculus. Briefly: Toxicity in athymic mouse xenografted with human HCT116 cells assessed as gastrointestinal hypocellularity at 10 mg/kg, po qd. The conditions noted are these: in vivo.
Data set [17] addresses Serine/threonine-protein kinase Chk1 (Homo sapiens, UniProt O14757). Briefly: Inhibition of Chk1.
Data set [18] concerns the target Vascular endothelial growth factor receptor 2 (Homo sapiens, UniProt P35968). Briefly: Inhibition of KDR.
Data set [19] addresses Receptor-type tyrosine-protein kinase FLT3 (Homo sapiens, UniProt P36888). Briefly: Inhibition of Flt3.
Data set [20] concerns the target T1, Aurora kinase A. The experiment in a line: Inhibition of Aurora A in human HCT cells assessed as loss of autophosphorylation of Aurora A. Format: cell-based.
Data set [21] in a line: Oral bioavailability in Sprague-Dawley rat 5 mg/kg. Type of data set: ADME, organism-based. Particulars: in vivo. The method in brief: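 Male Sprague-Dawley rats, three per route. Oral dose 5 mg/kg as a solution in 80% PEG; iv dose 1 mg/kg, also as an 80% PEG solution. PK parameters calculated from averaged serum levels (N = 3).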
Data set [22] has as its target Glycogen synthase kinase-3 beta (Homo sapiens, UniProt P49841). Briefly: Inhibition of GSK3-beta.

T2 sequence (Q96GD4 whole entry): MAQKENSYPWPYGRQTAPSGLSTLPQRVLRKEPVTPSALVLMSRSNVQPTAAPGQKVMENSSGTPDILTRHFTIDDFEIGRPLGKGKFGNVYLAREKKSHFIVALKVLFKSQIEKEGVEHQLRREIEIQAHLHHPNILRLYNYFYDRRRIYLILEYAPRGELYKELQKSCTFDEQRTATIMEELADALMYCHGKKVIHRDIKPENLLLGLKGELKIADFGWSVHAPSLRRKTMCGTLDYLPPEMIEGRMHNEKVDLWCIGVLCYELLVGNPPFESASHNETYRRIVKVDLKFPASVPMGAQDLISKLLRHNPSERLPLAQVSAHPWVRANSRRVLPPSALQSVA
Sequence of Proto-oncogene tyrosine-protein kinase Src (P12931 2-536 limits assumed): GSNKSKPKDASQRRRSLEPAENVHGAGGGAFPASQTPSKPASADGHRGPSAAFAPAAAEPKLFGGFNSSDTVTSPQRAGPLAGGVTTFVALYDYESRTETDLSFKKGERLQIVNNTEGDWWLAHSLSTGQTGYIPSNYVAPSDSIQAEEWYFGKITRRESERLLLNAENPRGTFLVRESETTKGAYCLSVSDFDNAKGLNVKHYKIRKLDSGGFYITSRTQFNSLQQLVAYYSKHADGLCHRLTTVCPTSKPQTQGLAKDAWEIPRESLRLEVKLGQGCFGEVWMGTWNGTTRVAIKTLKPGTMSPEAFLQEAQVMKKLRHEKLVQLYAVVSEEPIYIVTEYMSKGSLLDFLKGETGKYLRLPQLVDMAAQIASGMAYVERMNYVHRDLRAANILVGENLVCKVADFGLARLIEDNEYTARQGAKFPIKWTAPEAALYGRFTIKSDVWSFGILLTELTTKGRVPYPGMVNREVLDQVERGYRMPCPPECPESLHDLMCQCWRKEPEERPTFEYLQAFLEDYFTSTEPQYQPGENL
Sequence of Glycogen synthase kinase-3 beta (P49841 whole entry): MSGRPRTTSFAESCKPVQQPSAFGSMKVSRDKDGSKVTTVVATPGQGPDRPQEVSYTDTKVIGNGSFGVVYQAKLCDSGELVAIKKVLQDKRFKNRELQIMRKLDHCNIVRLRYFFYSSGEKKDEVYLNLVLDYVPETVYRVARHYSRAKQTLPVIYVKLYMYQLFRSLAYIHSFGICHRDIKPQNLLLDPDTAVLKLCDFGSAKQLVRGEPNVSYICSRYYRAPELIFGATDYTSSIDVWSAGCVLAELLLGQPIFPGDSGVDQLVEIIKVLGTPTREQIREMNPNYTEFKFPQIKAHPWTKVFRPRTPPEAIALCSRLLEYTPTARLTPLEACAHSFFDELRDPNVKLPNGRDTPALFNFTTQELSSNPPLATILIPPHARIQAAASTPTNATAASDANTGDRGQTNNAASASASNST
Sequence of Vascular endothelial growth factor receptor 2 (P35968 whole entry): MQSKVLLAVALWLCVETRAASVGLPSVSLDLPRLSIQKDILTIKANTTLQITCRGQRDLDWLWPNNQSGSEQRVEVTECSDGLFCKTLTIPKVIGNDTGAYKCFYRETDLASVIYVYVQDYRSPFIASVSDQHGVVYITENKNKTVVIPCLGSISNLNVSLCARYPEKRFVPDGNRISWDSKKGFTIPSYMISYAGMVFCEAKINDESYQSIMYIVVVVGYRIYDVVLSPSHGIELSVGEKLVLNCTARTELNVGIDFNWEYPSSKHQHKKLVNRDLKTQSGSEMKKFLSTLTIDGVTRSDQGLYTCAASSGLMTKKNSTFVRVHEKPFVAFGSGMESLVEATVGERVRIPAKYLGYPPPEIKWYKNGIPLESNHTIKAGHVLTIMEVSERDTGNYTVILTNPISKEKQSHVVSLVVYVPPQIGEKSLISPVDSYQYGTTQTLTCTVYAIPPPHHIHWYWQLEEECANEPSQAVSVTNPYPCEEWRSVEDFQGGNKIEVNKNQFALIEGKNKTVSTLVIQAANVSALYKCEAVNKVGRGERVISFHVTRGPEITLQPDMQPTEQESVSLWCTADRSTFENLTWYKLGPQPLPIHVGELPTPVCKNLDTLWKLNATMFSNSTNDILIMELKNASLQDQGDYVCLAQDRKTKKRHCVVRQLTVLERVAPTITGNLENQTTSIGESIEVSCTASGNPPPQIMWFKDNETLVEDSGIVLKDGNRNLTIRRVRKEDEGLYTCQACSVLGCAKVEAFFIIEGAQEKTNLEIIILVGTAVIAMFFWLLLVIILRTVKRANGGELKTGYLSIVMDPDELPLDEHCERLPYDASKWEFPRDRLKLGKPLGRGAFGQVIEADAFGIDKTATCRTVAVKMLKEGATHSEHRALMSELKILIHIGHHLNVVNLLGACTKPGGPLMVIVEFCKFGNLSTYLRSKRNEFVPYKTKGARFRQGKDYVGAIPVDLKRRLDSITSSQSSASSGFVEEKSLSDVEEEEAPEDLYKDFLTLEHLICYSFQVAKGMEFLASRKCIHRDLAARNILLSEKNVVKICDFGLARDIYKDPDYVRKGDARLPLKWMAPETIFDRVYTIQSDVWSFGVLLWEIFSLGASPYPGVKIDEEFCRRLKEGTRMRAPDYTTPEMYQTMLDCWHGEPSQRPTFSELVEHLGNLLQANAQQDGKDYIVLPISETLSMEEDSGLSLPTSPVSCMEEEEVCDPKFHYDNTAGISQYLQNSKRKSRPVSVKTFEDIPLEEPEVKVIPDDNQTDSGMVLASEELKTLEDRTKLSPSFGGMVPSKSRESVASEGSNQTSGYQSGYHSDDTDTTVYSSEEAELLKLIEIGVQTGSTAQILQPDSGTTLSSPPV
Sequence of Serine/threonine-protein kinase Chk1 (O14757 whole entry): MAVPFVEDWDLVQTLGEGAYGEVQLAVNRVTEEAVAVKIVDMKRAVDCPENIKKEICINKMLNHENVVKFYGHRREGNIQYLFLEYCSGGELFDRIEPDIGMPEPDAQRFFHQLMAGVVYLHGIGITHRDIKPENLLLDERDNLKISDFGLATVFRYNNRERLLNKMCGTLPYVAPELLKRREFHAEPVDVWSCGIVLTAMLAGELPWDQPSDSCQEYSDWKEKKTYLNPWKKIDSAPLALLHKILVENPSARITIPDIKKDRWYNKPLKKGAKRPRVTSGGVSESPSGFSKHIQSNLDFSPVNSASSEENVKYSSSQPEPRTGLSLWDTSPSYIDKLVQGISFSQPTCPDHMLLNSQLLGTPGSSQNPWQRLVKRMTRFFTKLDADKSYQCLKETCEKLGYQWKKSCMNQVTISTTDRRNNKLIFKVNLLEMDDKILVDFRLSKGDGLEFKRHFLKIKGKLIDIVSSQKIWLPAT
Sequence of Receptor-type tyrosine-protein kinase FLT3 (P36888 whole entry): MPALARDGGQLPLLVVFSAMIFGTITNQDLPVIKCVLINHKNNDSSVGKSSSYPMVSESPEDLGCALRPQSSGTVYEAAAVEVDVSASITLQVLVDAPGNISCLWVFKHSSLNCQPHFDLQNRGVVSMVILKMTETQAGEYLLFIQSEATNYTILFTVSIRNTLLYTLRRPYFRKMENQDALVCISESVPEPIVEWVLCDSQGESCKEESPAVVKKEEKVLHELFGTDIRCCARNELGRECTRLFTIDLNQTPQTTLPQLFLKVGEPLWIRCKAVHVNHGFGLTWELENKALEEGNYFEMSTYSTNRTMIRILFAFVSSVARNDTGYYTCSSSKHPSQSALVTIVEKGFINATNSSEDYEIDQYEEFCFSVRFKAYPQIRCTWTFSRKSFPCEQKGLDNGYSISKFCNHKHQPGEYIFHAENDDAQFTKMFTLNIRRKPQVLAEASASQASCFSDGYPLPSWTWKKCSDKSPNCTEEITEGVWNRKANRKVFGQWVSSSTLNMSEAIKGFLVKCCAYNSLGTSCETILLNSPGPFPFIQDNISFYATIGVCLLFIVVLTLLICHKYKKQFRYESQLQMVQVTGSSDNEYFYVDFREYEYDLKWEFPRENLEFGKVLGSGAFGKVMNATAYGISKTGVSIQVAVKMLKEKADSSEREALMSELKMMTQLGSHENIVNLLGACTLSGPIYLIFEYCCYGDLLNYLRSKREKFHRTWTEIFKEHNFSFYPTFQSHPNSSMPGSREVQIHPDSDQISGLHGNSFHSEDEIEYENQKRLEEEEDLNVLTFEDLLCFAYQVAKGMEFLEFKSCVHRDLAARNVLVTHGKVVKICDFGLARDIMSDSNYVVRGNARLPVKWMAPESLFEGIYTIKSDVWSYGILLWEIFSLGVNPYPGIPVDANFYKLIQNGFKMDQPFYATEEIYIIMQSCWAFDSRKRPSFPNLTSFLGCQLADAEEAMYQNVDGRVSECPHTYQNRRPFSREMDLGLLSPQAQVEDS

Usually pIC50 stands for the IC50 on a negative log10 scale, so that one unit is a factor of ten. Consider `Cc1[nH]nc2c1CCCc1c-2[nH]c2cc3c(cc12)NC(=O)C3(C)C`, for which the negative-log IC50 (pIC50) against Aurora kinase A [1] is 8.70; in the data set on HT-29, 7.52; with MCF7, 7.00.

Turning to `CCOC(=O)c1[nH]nc2c1CCc1c-2[nH]c2ccccc12`, the negative-log IC50 (pIC50) against Aurora kinase A [1] was 5.24.

In the case of `OCc1[nH]nc2c1CCc1c-2[nH]c2ccccc12`, the pIC50 against Aurora kinase A [1] was 6.47.

With `Cc1cc(-c2cc3ccccc3[nH]2)n[nH]1`, the negative logarithm of the IC50 (pIC50) is 6.29 against Aurora kinase B [2] and 5.96 at Aurora kinase A [1].

For `Cc1[nH]nc2c1Cc1c-2[nH]c2ccccc12`, the pIC50 was 6.06 against Aurora kinase B [2], 6.06 on Aurora kinase A [1], less than 4.70 with HT-29 and less than 4.70 in the data set with MCF7.

Regarding `c1ccc2c3c([nH]c2c1)-c1n[nH]c(C2CC2)c1CC3`, the pIC50 against Aurora kinase A [1] was 6.96.

On to `Cc1[nH]nc2c1CCc1c-2[nH]c2ccccc12`, for which the negative logarithm of the IC50 (pIC50) against Aurora kinase B [2] was 6.66; at Aurora kinase A [1], 7.29; with HT-29 it was less than 4.70; with MCF7, 5.35.

As a reminder, the Cmax is the highest concentration seen after dosing. The term AUC(0-t) denotes the area under the concentration-time curve up to a stated or last time point. Turning to `CCN1C(=O)C(C)(C)c2cc3nc(-c4cc(C)[nH]n4)[nH]c3cc21`, the pIC50 at Aurora kinase B [2] is 6.89; against Aurora kinase A [1], 7.16. Also, the highest level in [3] (Cmax) was 51 µM. The AUC(0-t) in [4] was found to be 180 µM·h.

As for `Cc1[nH]nc2c1CCCc1c-2[nH]c2cc3c(cc12)C(C)(C)C(=O)N3`, the negative logarithm of the IC50 (pIC50) against Aurora kinase B [2] is 7.07; on Aurora kinase A [1] it was 7.14; in the data set with HT-29, 5.59; in the data set with MCF7 it was 5.82.

Consider `Cc1cc(Nc2cc(N3CCN(C)CC3)nc(Sc3ccc(NC(=O)C4CC4)cc3)n2)n[nH]1` [TOZASERTIB], for which the negative-log IC50 (pIC50) is 7.28 in the data set with HCT-116, 6.82 with HT-29 and 7.32 in the data set with MCF7.

`c1ccc2c3c([nH]c2c1)-c1n[nH]cc1CC3` gave a negative logarithm of the IC50 (pIC50) against Aurora kinase A [1] of 6.52.

Usually clearance stands for the rate of elimination divided by the concentration. High values mean efficient removal, low ones inefficient removal. The term bioavailability denotes dose-corrected exposure relative to a reference, in per cent. High values mean good availability, low ones poor availability. Take `CCN1C(=O)C(C)(C)c2cc3[nH]c4c(c3cc21)CCCc1c-4n[nH]c1C`: the clearance in data set [5] was found to be 22 mL/min/kg; in [6], 34 mL/min/kg; in [15], 25 mL/min/kg. Further, the negative logarithm of the IC50 (pIC50) is 8.30 against Aurora kinase B [2]; 7.00 on Aurora kinase B [11]; 6.60 in data set [12]; 4.82 in data set [13]; 6.51 at Aurora kinase B [14]; 7.07 in [17]. Moreover, the pIC50 in data set [18] is 7.92; in [19] it was 8.70; on Aurora kinase A [20], 6.80; in data set [22], 5.11. In addition, the Activity result in the data set on Mus musculus [7], in the data set on Mus musculus [8] and in the data set on Mus musculus [16] was “Toxic” in each case. This compound also displayed a F in the data set with Mus musculus [9] of 178%. Besides, the bioavailability in data set [10] is 56%; in data set [21], 97%.

On to `Cc1cc(-c2nc3cc4c(cc3[nH]2)NC(=O)C4(C)C)n[nH]1`, for which the negative logarithm of the IC50 (pIC50) on Aurora kinase B [2] is 6.82; at Aurora kinase A [1] it was 6.74. The same compound had a Cmax in [3] of 0.88 µM. In data set [4], this compound showed an AUC(0-t) of 1.5 µM·h.

Regarding `Cc1[nH]nc2c1CCCC1c3ccccc3NC21` (stereo not given), the pIC50 on Aurora kinase B [2] is 7.66; against Aurora kinase A [1], 7.38; in the data set on HT-29, 5.59; in the data set on MCF7 it was 6.17.
